Source: ChEMBL document CHEMBL1132167, “Flavonoid-related modulators of multidrug resistance: synthesis, pharmacological activity, and structure-activity relationships” (J Med Chem, 1999)

Tests used:
[1] = biological target: T1, ATP-dependent translocase ABCB1 (Homo sapiens, UniProt P08183); test: Pgp transport inhibitory activity at 1 uM was measured by JC-1 accumulation assay method using JC-1 as substrate; type: functional
In short: (§1)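 JC-1 stock (1 mg/mL in DMSO) diluted to 5 μg/mL in PBS with 1 g/L glucose, then filtered to remove aggregates (monomer 0.2 μM final). Washed K562/DOX cells at 5×10^5/mL were incubated with JC-1 and compound concurrently at 37 °C, DMSO ≤0.5%. Fluorescence (485/590 nm) was followed to plateau, about 2 h. Accumulation is expressed as % of the 5 μM S9788 plate control after subtracting JC-1 alone. Mean of ≥2 experiments.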

[2] = biological target: T1, ATP-dependent translocase ABCB1; test: Pgp transport inhibitory activity at 10 uM was measured by JC-1 accumulation assay method using JC-1 as substrate; type: functional; in short: as §1
[3] = biological target: T1, ATP-dependent translocase ABCB1; test: Pgp transport inhibitory activity at 5 uM was measured by JC-1 accumulation assay method using JC-1 as substrate; type: functional; in short: as §1
[4] = system: K562; test: Ability to potentiate DOX cytotoxicity on K562/DOX MDR cells. Cell survival was assayed by MTT conversion; type: functional, cell-based; conditions: Homo sapiens
In short: (§2)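 K562/DOX human erythroleukemia cells (doxorubicin-selected, Pgp-overexpressing; RPMI-1640 + 10% FCS) exposed 72 h to seven graded doxorubicin concentrations (six wells each) plus tested compound at 1 or 5 μM, DMSO ≤0.1% final. MTT formazan dissolved in DMSO, A570 read. Survival relative to untreated wells; DOX IC50 by linear interpolation; MF = IC50(DOX alone)/IC50(DOX + compound). Mean of ≥2 independent experiments.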

[5] = system: K562; test: Modulation factor: IC50(DOX alone)/IC50(DOX+modulator); type: functional, Homo sapiens; in short: as §2
[6] = Modulation factor: IC50(DOX alone)/IC50(DOX+modulator).; type: functional; in short: as §2
[7] = (§3) modulation factor: IC50 (uM); type: functional
[8] = as §3; type: functional; remark: listed apart in the source

T1 sequence (P08183 whole entry): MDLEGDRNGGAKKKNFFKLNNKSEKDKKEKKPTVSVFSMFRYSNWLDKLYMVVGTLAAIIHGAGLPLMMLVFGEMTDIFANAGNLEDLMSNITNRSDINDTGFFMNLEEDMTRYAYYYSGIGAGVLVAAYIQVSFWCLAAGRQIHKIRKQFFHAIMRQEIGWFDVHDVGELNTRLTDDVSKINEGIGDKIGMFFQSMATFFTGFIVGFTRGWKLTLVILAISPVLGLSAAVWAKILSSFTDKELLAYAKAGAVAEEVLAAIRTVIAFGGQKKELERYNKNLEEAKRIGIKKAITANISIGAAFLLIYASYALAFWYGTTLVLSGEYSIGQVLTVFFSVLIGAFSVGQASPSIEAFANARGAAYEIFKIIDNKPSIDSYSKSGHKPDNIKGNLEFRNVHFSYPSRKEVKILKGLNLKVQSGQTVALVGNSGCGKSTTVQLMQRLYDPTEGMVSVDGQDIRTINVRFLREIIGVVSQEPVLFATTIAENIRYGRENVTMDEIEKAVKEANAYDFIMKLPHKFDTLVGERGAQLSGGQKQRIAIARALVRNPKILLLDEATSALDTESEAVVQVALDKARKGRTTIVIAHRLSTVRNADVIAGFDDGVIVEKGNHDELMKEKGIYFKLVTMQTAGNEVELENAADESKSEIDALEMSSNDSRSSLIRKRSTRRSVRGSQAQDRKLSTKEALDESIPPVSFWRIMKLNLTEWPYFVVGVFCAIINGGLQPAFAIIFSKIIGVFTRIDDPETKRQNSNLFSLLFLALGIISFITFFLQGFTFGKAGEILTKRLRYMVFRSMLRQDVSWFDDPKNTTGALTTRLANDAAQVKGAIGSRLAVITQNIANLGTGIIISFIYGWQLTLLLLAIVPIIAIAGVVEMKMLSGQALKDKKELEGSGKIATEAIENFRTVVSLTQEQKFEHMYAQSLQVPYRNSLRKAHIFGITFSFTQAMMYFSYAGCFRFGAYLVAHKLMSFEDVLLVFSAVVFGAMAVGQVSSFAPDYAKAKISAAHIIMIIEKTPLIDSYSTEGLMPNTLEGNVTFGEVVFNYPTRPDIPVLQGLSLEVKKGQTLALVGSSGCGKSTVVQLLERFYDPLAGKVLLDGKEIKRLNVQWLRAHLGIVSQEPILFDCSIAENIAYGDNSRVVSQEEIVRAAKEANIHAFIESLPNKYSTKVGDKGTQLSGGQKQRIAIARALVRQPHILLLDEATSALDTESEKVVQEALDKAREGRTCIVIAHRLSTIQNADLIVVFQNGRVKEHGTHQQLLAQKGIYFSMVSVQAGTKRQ

Relative JC-1 accumulation [1]	Relative JC-1 accumulation [2]	Relative JC-1 accumulation [3]	SMILES	IC50 [4]	Modulation factor [5]	Modulation factor [6]	Modulation factor [7]	Modulation factor [8]
7	24	13	CCOC(=O)COc1cc(O)c2c(=O)cc(-c3ccc(OC)c(OCC(=O)N4CCN(Cc5ccccc5Cl)CC4)c3)oc2c1	> 20 µM	2	7	–	–
72	75	82	COc1ccc(C2CC(=O)c3c(OC(=O)C(C)(C)C)cc(OCC(=O)N4CCN(Cc5ccc(OC)c(OC)c5OC)CC4)cc3O2)cc1OC(=O)C(C)(C)C (configuration not stated)	> 20 µM	–	–	18	45
0	0	0	COc1ccc(-c2cc(=O)c3c(OCC(=O)N4CCN(Cc5ccc(OC)c(OC)c5OC)CC4)cc(O)cc3o2)cc1O	> 20 µM	–	1	–	–
33	91	82	COc1ccc(C2CC(=O)c3c(O)cc(OCC(=O)N4CCN(Cc5ccc(OC)c(OC)c5OC)CC4)cc3O2)cc1OC(C)=O (configuration not stated)	> 20 µM	–	–	8	31
6	23	14	CCOC(=O)COc1cc(-c2cc(=O)c3c(O)cc(OCC(=O)N4CCN(Cc5ccc(Cl)cc5)CC4)cc3o2)ccc1OC	14 µM	4	22	–	–
2	28	22	CCOC(=O)COc1cc(-c2cc(=O)c3c(O)cc(OCC(=O)N4CCN(Cc5cccc(OC)c5OC)CC4)cc3o2)ccc1OC	> 20 µM	5	24	–	–
0	0	0	COc1ccc(C2CC(=O)c3c(O)cc(OCC(=O)N4CC[N+](C)(Cc5ccc(OC)c(OC)c5OC)CC4)cc3O2)cc1O.[I-] (configuration not stated)	> 20 µM	–	1	–	–
3	27	28	CCOC(=O)COc1cc(-c2cc(=O)c3c(O)cc(OCC(=O)N4CCN(Cc5ccc(OC)c(OC)c5)CC4)cc3o2)ccc1OC	> 20 µM	4	23	–	–
0	0	0	COc1ccc(-c2cc(=O)c3c(O)cc(O)cc3o2)cc1OCC(=O)N1CCN(Cc2ccc(OC)c(OC)c2OC)CC1	> 20 µM	–	–	–	1
–	–	–	COc1ccc(CCN(C)CCCC(C#N)(c2ccc(OC)c(OC)c2)C(C)C)cc1OC (configuration not stated) [VERAPAMIL]	37 µM	–	–	7	31
2	24	26	CCOC(=O)COc1cc(-c2cc(=O)c3c(O)cc(OCC(=O)N4CCN(Cc5cc(OC)c(OC)c(OC)c5)CC4)cc3o2)ccc1OC	> 20 µM	3	31	–	–
0	0	0	COc1ccc(-c2cc(=O)c3c(O)cc(O[C@@H]4O[C@H](CO[C@@H]5O[C@@H](C)[C@H](O)[C@@H](O)[C@H]5O)[C@@H](O)[C@H](O)[C@H]4O)cc3o2)cc1OCC(=O)N1CCN(Cc2ccc(OC)c(OC)c2OC)CC1	> 20 µM	–	–	–	1
4	31	26	CCOC(=O)COc1cc(O)c2c(=O)cc(-c3ccc(OC)c(OCC(=O)N4CCN(Cc5ccc(OC)c(OC)c5)CC4)c3)oc2c1	9 µM	2	25	–	–
0	0	0	COc1ccc(-c2cc(=O)c3c(O)cc(O[C@@H]4O[C@H](CO)[C@H](O)[C@@H](O)[C@H]4O)cc3o2)cc1OCC(=O)N1CCN(Cc2ccc(OC)c(OC)c2OC)CC1	> 20 µM	–	–	–	1
28	56	50	COc1ccc(-c2cc(=O)c3c(OCC(=O)N4CCN(Cc5ccc(OC)c(OC)c5OC)CC4)cc(OCc4ccccc4)cc3o2)cc1OCc1ccccc1	8 µM	–	–	14	45
1	59	10	CCOC(=O)COc1cc(OCC(=O)N2CCN(Cc3ccc(OC)c(OC)c3OC)CC2)c2c(=O)cc(-c3ccc(OC)c(OCC(=O)OCC)c3)oc2c1	> 20 µM	–	1	–	–
14	73	69	CCOC(=O)COc1cc(-c2cc(=O)c3c(O)cc(OCC(=O)N4CCN(Cc5ccc(OC)c(OC)c5OC)CC4)cc3o2)ccc1OC	> 20 µM	9	22	–	–
0	8	3	COc1ccc(C2CC(=O)c3c(O)cc(OCC(=O)N4CCN(Cc5cc(OC)c(OC)c(OC)c5)CC4)cc3O2)cc1O (configuration not stated)	> 20 µM	2	21	–	–
22	53	60	COc1ccc(-c2cc(=O)c3c(O)cc(OCC(=O)N4CCN(Cc5ccc(OC)c(OC)c5OC)CC4)cc3o2)cc1OCC(=O)N1CCN(Cc2ccc(OC)c(OC)c2OC)CC1	2 µM	1	–	–	–
2	5	–	COc1ccc(CCC(=O)c2c(O)cc(OCC(=O)N3CCN(Cc4ccc(OC)c(OC)c4OC)CC3)cc2O)cc1O	> 20 µM	–	–	–	3
10	38	35	CCOC(=O)COc1cc(-c2cc(=O)c3c(O)cc(OCC(=O)N4CCN(Cc5ccccc5)CC4)cc3o2)ccc1OC	> 20 µM	4	21	–	–
4	69	50	COc1ccc(C2CC(=O)c3c(O)cc(OCC(=O)N4CCN(Cc5ccc(OC)c(OC)c5OC)CC4)cc3O2)cc1O (configuration not stated)	16 µM	11	42	–	–
2	75	55	COc1ccc(C2CC(=O)c3c(OC(C)=O)cc(OCC(=O)N4CCN(Cc5ccc(OC)c(OC)c5OC)CC4)cc3O2)cc1OC(C)=O (configuration not stated)	> 20 µM	–	–	10	31
5	55	56	CCOC(=O)COc1cc(O)c2c(=O)cc(-c3ccc(OC)c(OCC(=O)N4CCN(Cc5cc(OC)c(OC)c(OC)c5)CC4)c3)oc2c1	11 µM	5	25	–	–
7	59	56	CCOC(=O)COc1cc(O)c2c(=O)cc(-c3ccc(OC)c(OCC(=O)N4CCN(Cc5ccc(OC)c(OC)c5OC)CC4)c3)oc2c1	> 20 µM	3	17	–	–
4	30	50	COc1ccc(-c2cc(=O)c3c(O)cc(OCC(=O)N4CCN(Cc5ccc(OC)c(OC)c5OC)CC4)cc3o2)cc1O	6 µM	11	78	–	–
3	21	17	COc1ccc(/C=C/C(=O)c2c(O)cc(OCC(=O)N3CCN(Cc4ccc(OC)c(OC)c4OC)CC3)cc2O)cc1O	> 20 µM	–	–	9	45

SMILES	Relative JC-1 accumulation [1]	Relative JC-1 accumulation [2]	Relative JC-1 accumulation [3]	IC50 [4]	Modulation factor [5]	Modulation factor [6]	Modulation factor [7]	Modulation factor [8]
COc1ccc(C2CC(=O)c3c(O)cc(OCC(=O)N4CCN(Cc5cccc(OC)c5OC)CC4)cc3O2)cc1O (configuration not stated)	0	6	2	> 20 µM	4	28	–	–
COc1ccc(C2CC(=O)c3c(O)cc(OCC(=O)N4CCN(Cc5ccc(OC)c(OC)c5)CC4)cc3O2)cc1O (configuration not stated)	0	31	9	> 20 µM	4	31	–	–
